Bioassay records from PubChem BioAssay.
HIV Env fusion = inhibitors of HIV Env-mediated cell fusion; AID 651610; inhibition, % at 12.3 µM; 1.1% of 360,000 active; HeLa-JRFL Env/CEM21 cell fusion, luciferase;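 active means mean replicate inhibition score of at least 50 and every replicate individually at or above 50; inconclusive means only one of the two criteria met; inactive means mean below 50 and not all replicates reaching 50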
S100A4 inh HTS = S100A4-myosin IIA interaction inhibition; P26447; S100A4/TAMRA-MyoIIA peptide fluorescence polarization; inhibition, % at 10.7 µM; 0.14% of 360,000 active; AID 652163;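 active means mean inhibition of at least 70% across replicates, with every replicate also reaching that level; inconclusive means mean inhibition reaches 70% but some replicates fall short; inactive means mean inhibition below 70%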
Target sequence (P26447 whole entry, looked up): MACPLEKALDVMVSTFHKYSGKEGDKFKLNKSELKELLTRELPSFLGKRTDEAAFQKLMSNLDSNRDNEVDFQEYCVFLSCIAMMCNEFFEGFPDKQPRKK
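Test system – S100A4 monomer (human) · Compound – single-point compound testing · Schedule – 5 min incubation before reading · Probe or stimulus – TAMRA-labelled myosin IIA heavy-chain peptide probe, 5 nM · Benchmarks – neutral control DMSO, positive control TFP · Medium – Calcium-containing HEPES buffer, pH 7.2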
FGF22 binding = FGF22 (human) thermal shift binding | Q9HCT0 | recombinant FGF22 thermal shift, SYPRO orange fluorescence; percent of sucrose octasulfate shift, DMSO zero | activity (Tm shift, normalised), % at 9.99 µM | 1.5% of 340,000 active;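 active means mean Tm shift, scaled 0 neutral to 100 positive control, at about 1.3% or above, every replicate too, limit read from the data; inconclusive means no clear call, values can overlap the other calls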
Target sequence (Q9HCT0 whole entry, looked up): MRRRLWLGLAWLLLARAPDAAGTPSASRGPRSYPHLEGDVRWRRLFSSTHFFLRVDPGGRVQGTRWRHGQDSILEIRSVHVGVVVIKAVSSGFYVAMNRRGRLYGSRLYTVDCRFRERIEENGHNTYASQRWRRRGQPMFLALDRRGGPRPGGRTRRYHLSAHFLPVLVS
F508del corr = correctors of CFTR F508del function in bronchial epithelial cells; CFBE cells, YFP halide quenching; stimulated with forskolin plus potentiator P3; % fluorescence drop versus neutral controls; activity (quench increase), % at 7.58 µM; 0.36% of 350,000 active;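 active means mean added fluorescence quench of at least 8% versus neutral control, with both replicates also reaching 8%; inconclusive means only one of the mean or replicate conditions met; inactive means mean below 8% and not both replicates reaching 8%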;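 further: cells transiently co-express mutant CFTR-F508del with the halide-sensitive YFP; corrector assay measuring rescue of mutant channel to the surface after 24 h compound exposure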
E-selectin induc = E-selectin induction on HUVECs. P16581. 0.37% of 260,000 active. HUVEC E-selectin immunofluorescence imaging; normalized: neutral wells 0, TNF-alpha wells 100. AID 686992. activation, % at 7.58 µM;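 active means mean E-selectin-positive cell signal at least 10% of the positive control, reached in at least 60% of replicates, without over 20% cell loss; inconclusive means no rule given, readout overlaps actives, possibly toxicity-flagged; inactive means the rest, including those meeting only one limit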
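Assay system: HUVEC, human umbilical vein endothelial cells / Amount: 3,000 HUVEC/well / Controls: TNF-alpha positive control, DMSO neutral control / Compound dosing: single concentration / Medium: EGM-2 over gelatin coat / Evaluation: percent E-selectin-positive cells / Signal: immunofluorescence imaging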
A number is an active result; 0 = inactive; ? = inconclusive; - = no result shown; ! = a repeat was not active; [ ] = another dose, or the depositor's remark. Most compounds without a hit are left out; they make up all but 2.7% or so of the library.

SMILES	HIV Env fusion	S100A4 inh HTS	FGF22 binding	F508del corr	E-selectin induc
O=C1C=C(N2CCOCC2)c2ccccc2C1=O	65	0	0	0	0
COc1cc(CN2CC3(CN(C(=O)NC(C)C)C3)c3c(n(C)c4cc(OC)ccc34)[C@@H]2CO)cc(OC)c1	-	0	0	0	0
CNC[C@@H]1OCCCC[C@H](C)Oc2ccc(NC(=O)Cc3ccccc3)cc2C(=O)N([C@H](C)CO)C[C@@H]1C	0	0	0	0	0
C[C@@H]1CN([C@@H](C)CO)C(=O)c2cc(N(C)C)ccc2O[C@@H](C)CCCCO[C@H]1CN(C)C(=O)c1ccncc1	0	0	0	0	0
CCN(CC)S(=O)(=O)c1ccc(N2CCCC2)c(NC(=O)Cc2cc(OC)c(OC)c(OC)c2)c1	96.9	0	0	0	0
Cc1ccc(SCCNC(=O)c2ccccc2F)cc1	0	0	-	0	-
O=C(C[C@@H]1CC[C@H]2[C@@H](COC[C@H](O)CN2C(=O)Nc2cc(Cl)cc(Cl)c2)O1)NCC1CCCCC1	-	0	0	0	0
CC(C)(C)c1ccc(OCC(=O)Nc2ccc3c4c(cccc24)C(=O)NC3=O)cc1	0	0	0	20	0
Cn1cc(CN2CCCC(CNC(=O)c3ccc4c(c3)OCO4)C2)c2ccccc21 (stereo not given)	56	0	0	0	0
CS(=O)(=O)Nc1nnc(SCC(=O)Nc2cccc([N+](=O)[O-])c2)s1	0	0	43	0	-
CCOc1ccc(Nc2nc(N)nc(CN3CCN(c4ccccc4F)CC3)n2)cc1	0	0	44	0	-
CC(=O)N1Cc2cc(C(=O)NCC(F)(F)F)nc(-c3cccc(-c4cccnc4)c3)c2[C@@H]1CCO	0	0	0	8.9!	0
CCCCn1c(N)c(N(CC(C)C)C(=O)c2cccc(S(=O)(=O)N(C)c3ccccc3)c2)c(=O)[nH]c1=O	0	0	0	0	-
Cc1[nH][nH]c(=O)c1C=NCc1cccnc1	0	0	43.6	0	-
C[n+]1ccccc1C1CCCC/C1=N\NC(N)=S (stereo not given)	0	0	43	0	-
O=C(C1CCC1)N1CC(=O)N2[C@H](CO)[C@H](c3ccc(C#Cc4cccc(F)c4)cc3)[C@H]2C1	-	-	-	0	0
COC(=O)CC1C(=O)NCCN1C(=S)Nc1ccccc1Cl (stereo not given)	0	0	0	0	0
COc1ccc(S(=O)(=O)Nc2ccc3c(c2)CC(=O)N([C@@H](C)CO)C[C@H](C)[C@H](CN(C)CC2CC2)O3)cc1	0	-	-	0	0
COc1cc(CC(=O)OCC(=O)Nc2ccccc2C#N)cc(OC)c1OC	0	0	0	0	0
C[C@@H]1CN([C@H](C)CO)C(=O)c2cc(NC(=O)Nc3ccc(C(F)(F)F)cc3)ccc2O[C@@H]1CN(C)S(=O)(=O)c1ccccc1	0	0	0	0	0
COc1ccc(-c2csc(-c3cccs3)n2)c(OC)c1	0	0	0	0	0
O=C(Nc1ccc(OCC(=O)N2CCOCC2)cc1)c1cncc(Br)c1	57	0	0	-	0
C=CC[C@]12CCc3ccccc3C1N(c1ccc(C(=O)OCC)cc1)C2=O (stereo not given in full)	61.5	0	0	0	0
CO[C@@H]1CN(C)C(=O)c2ccc(NC(=O)c3ccc(Oc4ccccc4)cc3)cc2OC[C@H](C)NC[C@H]1C	0	0	0	0	0
Cc1nn(Cc2cccc(C(=O)Nc3ccn(Cc4c(F)c(F)cc(F)c4F)n3)c2)c(C)c1[N+](=O)[O-]	56	-	-	-	-
SMILES	HIV Env fusion	S100A4 inh HTS	FGF22 binding	F508del corr	E-selectin induc
C/C(=N/NC(=O)C1CC1(c1ccccc1)c1ccccc1)c1cccs1 (stereo not given)	57	0	0	0	0
CC(C)C[C@@H](CN(N=O)[C@@H](Cc1ccccc1)CN(C)N=O)N(CCc1ccccc1)N=O	0	0	0	0	0
C[C@H](NC(=O)C[C@H]1CC[C@@H]2[C@H](COC[C@H](O)CN2C)O1)c1ccccc1	0	0	0	0	0
O=[N+]([O-])c1ccccc1S(=O)(=O)Nc1ccc(S(=O)(=O)Nc2nccs2)cc1	0	0	0	0	-
CC(=NNC(=S)N1CCCCC1)c1cccc(C)n1	0	?	0	12	0
O=C(CSc1n[nH]c(-c2ccccc2)n1)NCc1cccc(C(=O)O)c1	0	0	43	0	-
COCC(=O)Nc1ccc2c(c1)C(=O)N(C)[C@@H]1CC[C@H](CC(=O)Nc3cn(C)nc3C)O[C@H]1CO2	0	-	0	0	0
Nc1ncnc2c1ncn2C1OC(CO)C(O)C1O (stereo not given)	0	0	43	0	0
CCn1nc(CC(=O)O)c2ccccc2c1=O	0	0	43.7	0	185.1
C[C@H]1CN([C@@H](C)CO)C(=O)c2cc(-c3cccnc3)cnc2O[C@H]1CN(C)C(=O)c1cccc(F)c1	0	0	0	0	0
O=C(NC1CCC1)[C@@H]1[C@@H](CO)[C@@H]2Cn3c(ccc(C4=CCCCC4)c3=O)[C@H]1N2CC1CC1	-	0	0	0	0
CN(Cc1ccccc1)S(=O)(=O)c1cccc2nsnc12	0	0	44	0	0
O=C(CN1CCCC1)N/N=C/c1c(O)ccc2ccccc12	0	0	-	10.0	-
CCC(=O)Nc1ccc2c(c1)C(=O)N(C)C[C@@H](OC)[C@H](C)CN(Cc1cc(-c3ccccc3)on1)[C@H](C)CO2	0	0	0	0	0
Cn1c(=O)c([N+](=O)[O-])c(NCCCn2ccnc2)c2ccccc21	0	0	0	0	74
CCCNC(=O)N1C[C@@H](O)COC[C@H]2O[C@H](CC(=O)N3CCOCC3)CC[C@@H]21	-	0	0	0	0
CN(C[C@H](Cc1ccccc1)N(C[C@H](c1ccccc1)N(CCc1ccccc1)N=O)N=O)N=O	73.5	0	0	0	0
CN1c2ccc(-c3cccc(F)c3)cc2[C@@H]2[C@@H](CCN2C(=O)c2cccc(F)c2)[C@@H]1CO	-	0	-	0	0
O=C1CNC(=O)/C(=C\c2ccc(F)cc2)N1	0	0	0	0	0
C[C@H]1CN([C@@H](C)CO)C(=O)Cc2cc(NC(=O)Nc3ccccc3)ccc2O[C@H]1CN(C)S(=O)(=O)c1ccccc1	70.0[16.7 µM]	0	0	0	-
CCOc1ccc(CCN2C(=O)C(=O)N([C@@H](CC(C)C)CN3CCC[C@H]3CN3C(=O)C(=O)NC[C@@H]3CC(C)C)C[C@@H]2Cc2ccc(O)cc2)cc1	0	0	0	0	0
Cc1cccc(N2CCN(C(=S)c3ccc([N+](=O)[O-])cc3)CC2)c1	0	0	0	-	-
Cc1noc(C)c1S(=O)(=O)Nc1ccc2c(c1)C(=O)N([C@H](C)CO)C[C@@H](C)[C@@H](CN(C)Cc1ccc(Cl)c(Cl)c1)O2	0	0	0	0	-
CCC(=O)N1C[C@H](C)[C@H](OC)CN(C)C(=O)c2ccc(NC(=O)c3ccccc3)cc2OC[C@@H]1C	0	0	0	0	0
COc1ccccc1NC(=O)Nc1ccc(Cc2ccncc2)cc1	0	0	43	0	0
O=C(O)C1=CC[C@@H](c2ccc(Cl)cc2)N(S(=O)(=O)c2ccc(Cl)cc2)[C@H]1c1ccc(F)cc1	0	0	0	0	-
C[C@]12CC[C@H](OC(=O)CCC(=O)O)CC1=CCC1C2CC[C@@]2(C)C1CC[C@@H]2N (stereo not given in full)	0	0	43	0	0
CN(C)C(=O)C[C@@H]1CC[C@@H](NC(=O)C2CCOCC2)[C@@H](CO)O1	0	0	0	0	0
CCN(C(=O)COC(=O)c1ccccc1NC(=O)c1ccco1)C1CCS(=O)(=O)C1 (stereo not given)	0	0	43	0	-
